These results are taken from ChEMBL document CHEMBL1142067, “Antiparasitic drug nitazoxanide inhibits the pyruvate oxidoreductases of Helicobacter pylori, selected anaerobic bacteria and parasites, and Campylobacter jejuni” (Antimicrob Agents Chemother, 2007).

For assay [1], the system named is Escherichia coli. In words: Growth inhibition of Escherichia coli CC104 expressing rdxA after 16 hrs relative to Escherichia coli with pBSK. The assay is classed as functional, organism-based. The method in brief: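 E. coli CC104 carrying pGS950 (expresses H. pylori rdxA) or empty pBSK was grown in 2% glucose minimal (MinA) liquid medium with drug at 0, 5, 10 or 15 µg/ml. Turbidity at 660 nm was read at 16 h in triplicate cultures, normalized to the no-drug control, and expressed as percent growth inhibition (mean and standard deviation).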

Another assay has as its system Helicobacter pylori. Nature of the assay: Activity of PFOR in Helicobacter pylori at anaerobic condition. The method in brief: (§1)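 Cell-free extracts, high-speed supernatant after sonication (parasites: sonication or glass homogenizer). PFOR assayed anaerobically at 25°C in 100 mM potassium phosphate pH 7.4 with 10 mM pyruvate, 0.18 mM CoA, 1 mM MgCl2 and 5 µM TPP. Acceptor was 5 mM benzyl viologen (546 nm) or NTZ (decrease at 418 nm). Enzyme added last. Triplicate means, per mg Bradford protein.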

Assay [2] has as its system Entamoeba histolytica. Nature of the assay: Activity of PFOR in Entamoeba histolytica at anaerobic condition. The method in brief:
as §1

Assay [3] concerns the target T1, Pyruvate-flavodoxin oxidoreductase (Clostridium perfringens (strain SM101 / Type A)) (UniProt Q0SRB6).
T1 sequence (whole entry): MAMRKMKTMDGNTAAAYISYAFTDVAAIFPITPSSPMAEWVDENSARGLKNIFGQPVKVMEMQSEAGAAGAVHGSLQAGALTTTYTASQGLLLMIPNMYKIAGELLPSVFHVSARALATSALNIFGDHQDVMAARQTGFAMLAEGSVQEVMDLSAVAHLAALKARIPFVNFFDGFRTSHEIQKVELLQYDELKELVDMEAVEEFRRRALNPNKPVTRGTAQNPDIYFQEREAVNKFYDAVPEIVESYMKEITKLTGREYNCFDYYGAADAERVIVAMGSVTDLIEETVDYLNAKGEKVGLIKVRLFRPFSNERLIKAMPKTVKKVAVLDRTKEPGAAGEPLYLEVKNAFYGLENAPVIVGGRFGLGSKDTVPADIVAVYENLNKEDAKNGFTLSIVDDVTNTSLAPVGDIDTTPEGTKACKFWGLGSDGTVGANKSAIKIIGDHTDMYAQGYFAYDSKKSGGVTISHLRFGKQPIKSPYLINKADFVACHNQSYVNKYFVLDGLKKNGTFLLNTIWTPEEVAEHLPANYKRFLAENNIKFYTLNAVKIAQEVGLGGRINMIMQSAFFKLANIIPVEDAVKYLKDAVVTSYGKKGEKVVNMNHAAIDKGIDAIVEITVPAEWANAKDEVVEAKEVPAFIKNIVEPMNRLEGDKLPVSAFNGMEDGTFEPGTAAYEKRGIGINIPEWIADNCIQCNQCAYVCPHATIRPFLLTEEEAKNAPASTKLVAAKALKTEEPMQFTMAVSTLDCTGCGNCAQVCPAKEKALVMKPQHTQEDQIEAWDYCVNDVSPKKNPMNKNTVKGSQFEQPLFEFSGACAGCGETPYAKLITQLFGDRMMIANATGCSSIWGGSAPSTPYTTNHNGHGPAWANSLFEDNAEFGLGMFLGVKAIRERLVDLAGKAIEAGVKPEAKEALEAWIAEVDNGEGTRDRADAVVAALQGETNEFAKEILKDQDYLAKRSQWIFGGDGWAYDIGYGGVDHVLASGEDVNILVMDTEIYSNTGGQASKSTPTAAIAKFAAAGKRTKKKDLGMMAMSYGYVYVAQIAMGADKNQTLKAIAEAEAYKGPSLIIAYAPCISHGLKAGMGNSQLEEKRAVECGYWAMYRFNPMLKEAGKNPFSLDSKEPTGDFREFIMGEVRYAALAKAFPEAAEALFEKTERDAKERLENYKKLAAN
In words: Activity of PFOR in Clostridium perfringens at anaerobic condition. The method in brief: as §1

The subject of the next assay is Giardia duodenalis. In words: Activity of PFOR in Giardia intestinalis at anaerobic condition. The method in brief:
as §1

For a further assay, the system named is Trichomonas vaginalis. In words: Activity of PFOR in Trichomonas vaginalis at anaerobic condition. The method in brief:
as §1

Assay [4] concerns the target T2, Pyruvate-flavodoxin oxidoreductase (Campylobacter jejuni subsp. jejuni) (UniProt Q0P8E1).
T2 sequence (whole entry): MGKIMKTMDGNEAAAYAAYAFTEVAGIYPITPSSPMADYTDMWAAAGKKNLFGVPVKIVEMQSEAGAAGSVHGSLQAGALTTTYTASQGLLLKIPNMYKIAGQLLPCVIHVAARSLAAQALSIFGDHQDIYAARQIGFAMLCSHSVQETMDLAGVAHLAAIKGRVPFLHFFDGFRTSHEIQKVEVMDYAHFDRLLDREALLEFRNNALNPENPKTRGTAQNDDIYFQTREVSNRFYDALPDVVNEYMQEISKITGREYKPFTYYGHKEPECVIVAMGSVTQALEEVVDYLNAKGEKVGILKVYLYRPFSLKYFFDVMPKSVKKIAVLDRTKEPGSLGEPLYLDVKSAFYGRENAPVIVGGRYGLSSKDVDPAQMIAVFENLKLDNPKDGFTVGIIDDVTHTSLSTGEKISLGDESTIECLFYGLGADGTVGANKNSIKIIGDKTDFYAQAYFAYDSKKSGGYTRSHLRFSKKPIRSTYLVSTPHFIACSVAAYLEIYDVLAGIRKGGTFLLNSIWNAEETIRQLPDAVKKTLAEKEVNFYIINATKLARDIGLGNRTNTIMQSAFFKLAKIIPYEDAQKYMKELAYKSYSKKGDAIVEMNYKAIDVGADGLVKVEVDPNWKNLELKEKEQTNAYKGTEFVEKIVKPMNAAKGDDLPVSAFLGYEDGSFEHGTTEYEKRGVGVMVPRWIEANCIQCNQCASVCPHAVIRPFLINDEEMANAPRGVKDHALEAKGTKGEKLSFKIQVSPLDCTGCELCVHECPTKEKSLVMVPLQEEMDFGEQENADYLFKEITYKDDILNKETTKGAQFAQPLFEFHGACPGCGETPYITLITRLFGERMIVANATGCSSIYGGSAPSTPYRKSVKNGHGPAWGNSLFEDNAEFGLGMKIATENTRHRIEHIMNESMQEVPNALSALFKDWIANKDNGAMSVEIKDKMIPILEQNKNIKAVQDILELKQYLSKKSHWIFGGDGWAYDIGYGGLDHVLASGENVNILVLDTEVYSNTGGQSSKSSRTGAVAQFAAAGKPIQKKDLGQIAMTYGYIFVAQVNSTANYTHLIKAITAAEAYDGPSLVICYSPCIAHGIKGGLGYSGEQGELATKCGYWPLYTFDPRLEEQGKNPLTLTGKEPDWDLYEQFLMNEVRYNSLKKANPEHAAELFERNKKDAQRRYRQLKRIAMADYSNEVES
In words: Activity of PFOR in Campylobacter jejuni at anaerobic condition. The method in brief: as §1

The test system of another assay is Clostridioides difficile. Nature of the assay: Activity of PFOR in Clostridium difficile at anaerobic condition. The method in brief:
as §1

Assay [5] concerns Escherichia coli. In words: Growth inhibition of Escherichia coli pBSK after 16 hrs. The assay is classed as functional. The method in brief: (§2)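 E. coli CC104 carrying pGS950 (H. pylori rdxA) or empty pBSK, grown in 2% glucose MinA liquid medium with drug at 0, 5, 10 or 15 µg/ml. Turbidity at 660 nm read at 16 h in triplicate and expressed as a percentage of the no-drug control.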

Assay [6] deals with Entamoeba histolytica. In words: Inhibition of Entamoeba histolytica PFOR cloned in Escherichia coli assessed as [14C]pyruvate decarboxylation by BV assay.
Assay [7] in a line: Inhibition of PFOR Trichomonas vaginalis. The method in brief: (§3)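 PFOR in extracts or partly purified enzyme, standard anaerobic assay at 25°C with excess benzyl viologen (5 mM). Initial velocities of BV reduction at 546 nm measured at each NTZ level (0 to 264 µM). Plotted as 1/V against inhibitor concentration to derive Ki. Triplicate.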
In assay [8] the test system is Escherichia coli. Nature of the assay: Growth inhibition of Escherichia coli CC104 expressing rdxA gene after 16 hrs. Format: functional. The method in brief: as §2
Assay [9] in a line: Inhibition of PFOR Helicobacter pylori. The method in brief: as §3
Assay [10] concerns Escherichia coli. Nature of the assay: Growth inhibition of Escherichia coli. Format: functional.
Assay [11] relates to Escherichia coli. Nature of the assay: Inhibition of Escherichia coli JVQ2 PDH at 20 uM.
Assay [12] has as its target T3, Pyruvate-flavodoxin oxidoreductase (Campylobacter jejuni subsp. jejuni, UniProt Q0P8E1).
T3 sequence (Q0P8E1 whole entry): T2 sequence (whole entry)
Nature of the assay: Inhibition of PFOR Campylobacter jejuni. The method in brief:
as §3

Assay [13] is described as follows: Inhibition of PFOR Entamoeba histolytica. The method in brief: as §3

Each structure is given as a SMILES string. pKi: −log10 of the molar value. Active and inactive are the calls of the source. The rule behind the calls is not given here.

In the case of `Cc1ncc([N+](=O)[O-])n1CCO`, the result in the assay with Escherichia coli [1] was Active.

Take `c1ccc(C[n+]2ccc(-c3cc[n+](Cc4ccccc4)cc3)cc2)cc1`: the Activity in the assay with Helicobacter pylori was 127 nmol/mg/min; in the assay on Entamoeba histolytica [2] it was 742 nmol/mg/min; in assay [3], 225 nmol/mg/min; in the assay on Giardia duodenalis, 62.5 nmol/mg/min; in the assay on Trichomonas vaginalis, 52.5 nmol/mg/min; in assay [4], 115 nmol/mg/min. In the assay with Clostridioides difficile, this compound yielded an Activity of 106 nmol/mg/min.

In general, Inhibition refers to the drop in the measured response relative to a control, in per cent. A word on the pKi: it is the negative decadic logarithm of the Ki, by convention in mol/L. Read a high pKi as a low Ki. The term MIC denotes the lowest concentration that inhibits growth of the organism. By inhibition is commonly meant the change of the read-out against control, counted positive when it falls. In general, Km refers to the concentration of substrate that gives half-maximal velocity. With `CC(=O)Oc1ccccc1C(=O)Nc1ncc([N+](=O)[O-])s1` [NITAZOXANIDE], the Inhibition with Escherichia coli [5] and in the assay with Escherichia coli [8] was 35% in each case. For the same compound, the Activity in the assay with Helicobacter pylori came to 8.5 nmol/mg/min; in the assay on Entamoeba histolytica [2] it was 19 nmol/mg/min; in [3], 56.5 nmol/mg/min; with Giardia duodenalis, 41.5 nmol/mg/min; in [4] it was 20 nmol/mg/min; in the assay on Clostridioides difficile, 18.8 nmol/mg/min. Besides, in the assay with Entamoeba histolytica [6], the outcome was Active. For the same compound, the pKi is 5.66 in assay [7], 5.35 in assay [9], 4.98 in [12] and 5.00 in assay [13]. Moreover, the MIC against Escherichia coli [10] was above 32 µg/mL. This compound also showed an inhibition with Escherichia coli [11] of 22%. Moreover, the Km in the assay on Giardia duodenalis is 44 µM.
